# Shown are actives, neighbours in structure and some others; about 2.2% of the full set was active somewhere.
# Tb hexokinase = blocks Trypanosoma brucei hexokinase 1 activity | recombinant TbHK1, G6PDH-coupled NADH A340 | inhibition, % at 10 µM | 220,000 compounds, 0.11% hits | AID 1430;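 active means inhibition of 50% or more in the single-dose primary screen; inactive means inhibition below 50%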
# 14-3-3 Bad PPI = disrupts binding of bovine 14-3-3 zeta to phospho-Bad peptide; AID 781; P63103; inhibition, % at 21.7 µM; 220,000 compounds, 0.71% hits; TR-FRET 14-3-3zeta/Dy647-pBad peptide displacement, 1 h;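 active means inhibition above about 70%, limit read from the data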
# RanGTP-Impb inh = inhibitors of RanGTP-importin-beta interaction, primary screen, biochemical, FRET, CFP-Ran, YFP-importin-beta, homogeneous | cell-free CFP-Ran/YFP-importin-beta FRET ratio | inhibition, % (concentration not given with the values) | 300,000 compounds, 1.1% hits | AID 2216;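 active means more than half of the replicate wells show a fall in the fluorescence ratio signal beyond about 16%, limit read from the data, passing the limit was not always enough; inconclusive means exactly half of the replicate wells pass the set limit; inactive means fewer than half of replicates pass the limit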
# Hck Nef HTS = inhibitors of human Hck kinase activated by Nef | P08631 | Recombinant Hck-YEEI plus Nef, Z-Lyte FRET kinase assay | inhibition, % at 20 µM | 220,000 compounds, 0.68% hits | AID 463187;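 active means Hck-Nef kinase inhibition above about 50%, limit read from the data; inactive means inhibition below that limit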
# Target sequence (P08631 whole entry, looked up): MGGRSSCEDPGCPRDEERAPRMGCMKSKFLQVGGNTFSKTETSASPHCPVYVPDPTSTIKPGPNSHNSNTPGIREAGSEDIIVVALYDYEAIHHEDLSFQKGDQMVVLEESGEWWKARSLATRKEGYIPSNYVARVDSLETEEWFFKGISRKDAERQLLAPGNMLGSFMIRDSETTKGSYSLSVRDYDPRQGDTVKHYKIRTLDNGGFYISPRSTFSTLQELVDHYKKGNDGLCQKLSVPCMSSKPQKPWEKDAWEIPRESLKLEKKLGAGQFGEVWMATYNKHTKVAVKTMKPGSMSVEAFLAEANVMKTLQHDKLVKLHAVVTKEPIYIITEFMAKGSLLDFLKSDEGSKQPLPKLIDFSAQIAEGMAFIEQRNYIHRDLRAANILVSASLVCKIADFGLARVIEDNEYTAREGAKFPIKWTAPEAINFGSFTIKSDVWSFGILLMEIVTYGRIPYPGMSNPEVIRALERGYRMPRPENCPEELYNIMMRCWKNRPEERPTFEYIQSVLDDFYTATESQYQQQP
# Runt-SMMHC FRET = blocks binding of human RUNX1 Runt domain to CBFb-SMMHC; Q01196+Q13951; Cerulean-Runt/Venus-CBFb-SMMHC FRET ratio 530/480, 1 h; inhibition, % at 20 µM; 220,000 compounds, 0.74% hits;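 active means mean inhibition across duplicate retests at 20 µM reaching about 50%, limit read from the data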;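 further: inhibitors lower the FRET ratio by blocking Runt binding to CBFb-SMMHC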
# Runt-CBFb FRET = inhibitors of human RUNX1 Runt domain binding to CBFb; Cerulean-Runt/Venus-CBFb FRET ratio 530/480, 1 h; inhibition, % at 20 µM; AID 1496; 220,000 compounds, 0.46% hits;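 active means inhibition over about 50% at 20 µM in the single-dose screen, limit read from the data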
#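 Reagent – Venus-CBFb binding partner, 100 nM · Assay system – Cerulean-tagged RUNX1 Runt domain (FRET donor) fusion protein · Input – 100 nM per protein · Incubation – two 1 h room-temperature incubations shielded from light · Measured by – FRET fluorescence · Medium – Tris buffer pH 7.5 with salts and BSA · Benchmarks – unlabeled CBFb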
# YIC counter = counter-screen for RanGTP-importin-beta inhibitors: YIC FRET probe; shares compounds with RanGTP-Impb inh; Purified YIC probe, intramolecular FRET ratio YFP/CFP; IC50, µM; 1,000 compounds, 40% hits;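 active means fitted half-maximal inhibitory concentration no more than tenfold above the top dose tested; inconclusive means flat fit with 30 to 70% activity, or poor fit; inactive means half-maximal concentration beyond tenfold above the top dose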
# Hits are given with their value; 0 = inactive; ? = inconclusive; - = no result given.
SMILES,Tb hexokinase,14-3-3 Bad PPI,RanGTP-Impb inh,Hck Nef HTS,Runt-SMMHC FRET,Runt-CBFb FRET,YIC counter
COC(=O)c1c(NC(=O)c2ccc([N+](=O)[O-])o2)sc2c1CCN(C(C)C)C2,-,-,16,-,-,-,0
CCCn1c(N)c(N2CCCCC2)c(=O)n(CC(=O)Nc2ccccc2)c1=O,0,0,0,0,0,0,-
CCN(C(=O)c1ccc(S(=O)(=O)N2CCC(C)CC2)cc1)C1CCS(=O)(=O)C1 (stereo not given),-,-,0,-,-,-,-
O=C(c1ccc(Br)cc1)c1cc2ccc(O)cc2oc1=O,-,-,33,-,-,-,20
CN1CCCN(C(=O)Cc2c(Cl)cccc2Cl)c2nc3ccccc3nc21,0,0,21.7,0,53.7,0,27.8
CC1CCCCN1C(=O)CSc1nnc(CSc2ncccn2)n1C (stereo not given),0,0,0,0,0,0,-
Cc1c(N=Nc2ccc(O)cc2)c(=O)n(-c2ccccc2)n1C,0,0,0,0,0,0,-
CC(C)CCn1c(Br)nc2c1c(=O)n(CC(N)=O)c(=O)n2C,0,0,0,0,0,0,-
COC(=O)c1cc(NC(=O)c2cccs2)ccc1N1CCOCC1,0,0,0,0,-,-,-
COc1ccccc1CCNC(=O)CN1C(=O)c2ccccc2S1(=O)=O,-,-,0,-,-,-,-
NC(=O)c1sc2nccc(Nc3ccccc3)c2c1N,0,-,39,0,0,0,0
COc1ccc(NC(=O)CSc2nc3ccccc3nc2N2CCCC2)cc1,-,-,0,-,-,-,-
CC1=NN(C(=O)Cn2nc([N+](=O)[O-])cc2C)C(O)(C(F)(F)F)C1 (stereo not given),0,0,18,0,0,0,0
O=C(Cn1nnc(-c2ccncc2)n1)NCCc1ccccc1,0,0,18,0,0,0,0
CCN1CCN(Cc2ccc(NC(=O)c3ccc(C)c(/C=C/c4cnc(Nc5cc(N6CCNCC6)nc(C)n5)cn4)c3)cc2C(F)(F)F)CC1,-,-,31,-,-,-,17
O=C(Cc1c2ccccc2nc2ccccc12)c1ccccc1,0,0,22,0,115,126,0
CCOC(=O)CNc1ncc([N+](=O)[O-])cc1C#N,0,0,20,0,0,0,0
CCc1ccc(C(=O)c2cc3ccc(O)cc3oc2=O)cc1,-,-,45,-,-,-,11
CCOC(=O)C(Cc1ccccc1)NC(=O)CCc1nnc2ccc(N3CCCC3)nn12 (stereo not given),-,-,0,-,-,-,-
Cc1cccc(Oc2nc3ccccn3c(=O)c2/C=C(\C#N)C(=O)NC2CCS(=O)(=O)C2)c1 (stereo not given),0,0,27,0,81,0,48
O=C(O)/C=C/C(=O)Nc1ccc2c(c1)NC(=O)CO2,0,0,33.9,0,0,0,0
O=C(NCCCN1CCOCC1)c1cccnc1,0,0,0,0,0,0,-
CC1CN(c2ccc(S(=O)(=O)N3CCCC3)cn2)CC(C)O1 (stereo not given),0,0,0,0,0,0,-
Cc1cc(C)c(NC(=O)CS(=O)CC(=O)Nc2ccc(-n3cnnn3)c(C)c2)c(C)c1 (stereo not given),-,-,0,-,-,-,-
O=C(Cn1c2ccccc2c(=O)c2ccccc21)Nc1ccccc1F,0,0,36,0,0,119,6.6
SMILES,Tb hexokinase,14-3-3 Bad PPI,RanGTP-Impb inh,Hck Nef HTS,Runt-SMMHC FRET,Runt-CBFb FRET,YIC counter
CN(C)/C=C1/N=C(c2ccccc2)OC1=O,0,0,0,0,0,0,-
Cc1cccc(C(=O)Nc2sc(C)c(-c3ccccc3)c2C#N)c1,0,0,39,0,0,0,0
COc1cc2c(cc1OC)CN(Cc1cccs1)CC2,0,74,18,0,0,0,0
COc1cc(-c2cc(OC)c3c(C)oc(C)c3c(=O)c2)ccc1O,0,0,0,0,0,0,-
Cc1cc([N+](=O)[O-])nn1CC(=O)N1N=C(C(F)F)CC1(O)C(F)F (stereo not given),0,0,0,0,0,0,-
CCOC(=O)C(C)Oc1c(C(=O)OC)sc2ncccc12 (stereo not given),0,0,0,0,0,0,-
Cn1c(SCC(=O)Nc2ccc(NC(=O)c3cccs3)cc2)nnc1-c1ccncc1,0,0,0,0,0,0,-
O=[N+]([O-])c1ccc(Cl)c(C[n+]2cccc3ccccc32)c1,-,-,0,-,-,-,-
Cc1cc(OC(C)C(=O)N(Cc2ccco2)C2CCS(=O)(=O)C2)cc(C)c1Cl (stereo not given),-,-,0,-,-,-,-
Cc1cccc(CN2CCN(Cc3cccc(-n4cccn4)c3)CC2CCO)n1 (stereo not given),0,0,0,0,0,0,-
Cn1c(=O)[nH]c(=O)c2c1nc(CN1CCN(Cc3ccccc3)CC1)n2CC(N)=O,0,0,0,0,0,0,-
CC(C)OCCCNC(=O)CCSc1ccc(Cl)cc1,0,0,27,0,0,0,0
O=C(c1cc(COc2ccc(F)cc2Cl)on1)N1CCCC(c2ccccc2)C1 (stereo not given),0,0,18,0,0,0,0
COC(=O)C1=CN(C2CC2)C=C(C(=O)OC)C1c1ccc(C(F)(F)F)cc1,0,0,26,0,123,80,19
N#Cc1c(N)nc2c(c1-c1ccc(F)cc1)CCC2,0,0,21,0,0,0,9.9
Cc1cc(=O)oc2c(CN3CCN(CCO)CC3)c(O)ccc12,-,-,0,-,-,-,-
CC(=O)Nc1ccc(S(=O)(=O)Nc2nc3ccccc3nc2Nc2ccc(N)cc2)cc1,0,0,0,0,0,0,-
COc1ccc(-c2ncnc(C(F)(F)F)c2-c2csc(C)n2)c(O)c1,0,0,?,0,0,0,-
CCOC(=O)c1c(NC(=O)c2cccc(N3C(=O)CCC3=O)c2)sc2c1CCN(CC)C2,-,-,21,-,-,-,0
Cc1ccc(C(=O)NNC2CC(=O)N(c3ccc4c(c3)OCCO4)C2=O)cc1 (stereo not given),0,0,17.5,0,0,-,0
Cc1ccc2c(CN3CCN(Cc4ccc5c(c4)OCO5)CC3)cc(=O)oc2c1C,0,0,0,0,0,0,-
CC1(C(=O)O)C=CCN1C(=O)c1ccccc1 (stereo not given),0,0,19.2,0,0,0,0
CC1(C(=O)N2CCN(C(=O)c3ccco3)CC2)CC1(Br)Br (stereo not given),-,-,0,-,-,-,-
Cc1cccc(C)c1NC(=O)C1c2cccc[n+]2CC(=O)N1Cc1cccs1 (stereo not given),0,0,23,0,0,0,0
CC(=Nc1ccc(O)cc1)c1sc2ccccc2c1O,0,0,0,0,0,0,-
COc1ccc(CCCNC(=O)C2CCC(=O)N(CCc3cccc(F)c3)C2)cc1 (stereo not given),-,-,0,-,-,-,-
